Source: ChEMBL document CHEMBL1145968, “3-(alphaR)-alpha-((2S,5R)-4-allyl-2,5-dimethyl-1-piperazinyl)-3-hydroxybenzyl)-N-alkyl-N-arylbenzamides: potent, non-peptidic agonists of both the micro and delta opioid receptors” (J Med Chem, 2003)

Legend:
Cavia porcellus = species: Cavia porcellus; assay: Inhibition of the electrically induced muscle contractions was determined using the guinea pig ileum; type: functional
Summary of the method: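 Intact ileum segments (about 3 cm) suspended under 1 g tension in modified Krebs buffer containing 1.20 mM MgSO4. Field-stimulated with square-wave pulses at 0.1 Hz, 0.5 ms, supramaximal voltage. Cumulative concentrations were each given time for maximal response before the next.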

[1] = biological target: Delta-type opioid receptor (Rattus norvegicus, UniProt P33533); assay: Binding affinity of compound evaluated for Opioid receptor delta 1 isolated from rat brain
Chain of Delta-type opioid receptor (P33533 whole entry): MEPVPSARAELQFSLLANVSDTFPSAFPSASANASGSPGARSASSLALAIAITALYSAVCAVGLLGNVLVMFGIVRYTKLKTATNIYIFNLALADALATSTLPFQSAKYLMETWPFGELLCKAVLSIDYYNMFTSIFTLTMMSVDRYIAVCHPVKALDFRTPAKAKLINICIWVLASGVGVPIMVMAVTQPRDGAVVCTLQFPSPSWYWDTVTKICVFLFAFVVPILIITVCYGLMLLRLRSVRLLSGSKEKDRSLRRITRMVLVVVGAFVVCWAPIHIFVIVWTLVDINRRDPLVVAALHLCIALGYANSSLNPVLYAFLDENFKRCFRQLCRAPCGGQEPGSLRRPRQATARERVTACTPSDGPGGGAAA

Mus musculus = species: Mus musculus; assay: Inhibition of the electrically induced muscle contractions was determined using the mouse vas deferens; type: functional
Summary of the method: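 Vas deferens segments in Krebs buffer, placed between platinum electrodes with isometric force recording at 0.5 g resting tension. Stimulated with 400 ms trains (1 ms pulses, 10 Hz, supramaximal voltage). Cumulative concentrations were each allowed maximal effect before the next.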

| SMILES | EC50 (Cavia porcellus; Cavia porcellus, Ileum) | Ki [1] | EC50 (Mus musculus; Mus musculus) | EC50 (Cavia porcellus) | EC50 (Mus musculus) |
| --- | --- | --- | --- | --- | --- |
| C=CCN1C[C@H](C)N([C@H](c2cccc(O)c2)c2cccc(C(=O)N(CC)CC)c2)C[C@H]1C | 4.35 nM | 2.1 nM | 5.85 nM | – | – |
| C=CCN1C[C@H](C)N([C@@H](c2cccc(O)c2)c2cccc(C(=O)N(CCC)c3ccc(F)cc3)c2)C[C@H]1C | 1050 nM | 2.75 nM | 0.68 nM | – | – |
| C=CCN1C[C@H](C)N([C@H](c2cccc(O)c2)c2cccc(C(=O)N(C)c3ccccc3)c2)C[C@H]1C | 1.22 nM | – | 0.47 nM | – | – |
| C=CCN1C[C@H](C)N([C@@H](c2cccc(O)c2)c2cccc(C(=O)N(C)c3ccc(OC)cc3)c2)C[C@H]1C | 1.1 nM | 2.01 nM | 0.36 nM | – | – |
| C=CCN1C[C@H](C)N([C@@H](c2cccc(O)c2)c2cccc(C(=O)N3CCCc4ccccc43)c2)C[C@H]1C | 11.5 nM | 1.18 nM | 1.05 nM | – | – |
| C=CCN1C[C@H](C)N([C@@H](c2cccc(O)c2)c2cccc(C(=O)N(C)c3ccccc3C(F)(F)F)c2)C[C@H]1C | 5.6 nM | – | 0.95 nM | – | – |
| C=CCN1C[C@H](C)N([C@@H](c2cccc(O)c2)c2cccc(C(=O)N(C)c3ccccc3F)c2)C[C@H]1C | 4.1 nM | – | 0.69 nM | – | – |
| C=CCN1C[C@H](C)N([C@@H](c2cccc(O)c2)c2cccc(C(=O)N(C)c3ccc([N+](=O)[O-])cc3)c2)C[C@H]1C | 4.1 nM | – | 2.3 nM | – | – |
| C=CCN1C[C@H](C)N([C@@H](c2cccc(O)c2)c2cccc(C(=O)N(c3ccccc3)C3CC3)c2)C[C@H]1C | 1.23 nM | 1.92 nM | 1.42 nM | – | – |
| C=CCN1C[C@H](C)N([C@@H](c2cccc(O)c2)c2cccc(C(=O)N(C)c3cccc(F)c3)c2)C[C@H]1C (stereo in doubt; 32) | – | 11.4 nM | – | 1800 nM | 25.3 nM |
| C=CCN1C[C@H](C)N([C@@H](c2cccc(O)c2)c2cccc(C(=O)N(CCC)c3ccccc3)c2)C[C@H]1C | 18 nM | 1.26 nM | 2.4 nM | – | – |
| C=CCN1C[C@H](C)N([C@@H](c2cccc(O)c2)c2cccc(C(=O)N(CCCC)c3ccccc3)c2)C[C@H]1C | 41 nM | – | 1.7 nM | – | – |
| C=CCN1C[C@H](C)N([C@@H](c2cccc(O)c2)c2cccc(C(=O)N(C)c3ccc(Cl)cc3)c2)C[C@H]1C | 4.9 nM | 2.73 nM | 2.6 nM | – | – |
| C=CCN1C[C@H](C)N([C@@H](c2cccc(O)c2)c2cccc(C(=O)N(C)c3cccc(F)c3)c2)C[C@H]1C (stereo in doubt; 24) | – | 0.18 nM | – | 3.4 nM | 0.79 nM |
| C=CCN1C[C@H](C)N([C@@H](c2cccc(O)c2)c2cccc(C(=O)N(C)Cc3ccccc3)c2)C[C@H]1C | 6.07 nM | – | 5.6 nM | – | – |
| C=CCN1C[C@H](C)N([C@@H](c2cccc(O)c2)c2cccc(C(=O)N(CC)c3ccccc3)c2)C[C@H]1C | 0.94 nM | 2.17 nM | 0.96 nM | – | – |
| C=CCN1C[C@H](C)N([C@@H](c2cccc(O)c2)c2cccc(C(=O)N(CC)c3ccc(F)cc3)c2)C[C@H]1C | 4 nM | – | 1.4 nM | – | – |
| C=CCN1C[C@H](C)N([C@@H](c2cccc(O)c2)c2cccc(C(=O)N(C)CCc3ccccc3)c2)C[C@H]1C | 6.6 nM | – | 0.34 nM | – | – |
| C=CCN1C[C@H](C)N([C@@H](c2cccc(O)c2)c2cccc(C(=O)N(C)c3ccc(F)cc3)c2)C[C@H]1C | 0.67 nM | 1.4 nM | 1.1 nM | – | – |
| C=CCN1C[C@H](C)N(C(c2ccc(C(=O)N(CC)CC)cc2)c2cccc(O)c2)C[C@H]1C (single isomer, unassigned) | 150 nM | 1.8 nM | 0.2 nM | – | – |
| C=CCN1C[C@H](C)N([C@@H](c2cccc(O)c2)c2cccc(C(=O)N(C)c3ccccc3)c2)C[C@H]1C | 59.5 nM | 1.37 nM | 1.7 nM | – | – |
